Reference: ChEMBL document CHEMBL1150614, “Novel cytotoxic oxygenated C29 sterols from the Colombian marine sponge Polymastia tenax” (J Nat Prod, 2002)
Converted amounts (≈) assume the structure as drawn.

Experiments:
Conditions in all cases: read-out: LC50 (the source's name)
[1] = Cytotoxicity against mouse MS1 cells; assay type: cell-based
Procedure, shortened: (§1)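 In vitro cytotoxicity assay against the cell line named; values reported as IC50 in µg/mL.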

[2] = system: HT-29; experiment: Cytotoxicity against human HT-29 cells; assay type: functional; procedure, shortened: as §1
[3] = system: A549; experiment: Cytotoxicity against human A549 cells; assay type: functional; procedure, shortened: as §1
[4] = system: PC-3; experiment: Cytotoxicity against human PC3 cells; assay type: functional; procedure, shortened: as §1
[5] = Cytotoxicity against human H116 cells; assay type: functional; procedure, shortened: as §1

For `CC[C@H](CC[C@@H](C)[C@H]1CCC2=C3[C@H](O)[C@@H]4O[C@@]45C[C@@H](O)CC[C@]5(C)[C@H]3CC[C@@]21C)C(C)C`, the CC50 [1] was 0.5 µg/mL (≈ 1.12 µM), the CC50 [2] was 1 µg/mL (≈ 2.25 µM) and the CC50 [3] was 5 µg/mL (≈ 11.2 µM). The CC50 [4] was 1 µg/mL (≈ 2.25 µM) and the CC50 [5] was 1 µg/mL (≈ 2.25 µM).

`CC[C@H](CC[C@@H](C)[C@H]1CC[C@H]2C3=C(CC[C@]12C)[C@@]1(C)CC[C@H](O)C[C@@]12O[C@H]2[C@H]3O)C(C)C` (relative stereo) gave a CC50 [1] of 0.5 µg/mL (≈ 1.12 µM), a CC50 [2] of 1 µg/mL (≈ 2.25 µM) and a CC50 [3] of 1 µg/mL (≈ 2.25 µM). For the same compound, the CC50 [4] was 1 µg/mL (≈ 2.25 µM) and the CC50 [5] was 1 µg/mL (≈ 2.25 µM).
